Measured values as given in ChEMBL document CHEMBL3124866, “Small molecular antibacterial peptoid mimics: the simpler the better!” (J Med Chem, 2014).
Values after ≈ are worked out from the molar mass of the structure shown.

Columns and labels:
[1] = Hemolytic activity in human erythrocytes after 1 hr by spectrophotometric analysis; assay type: ADME, cell-based, Erythrocyte
Outline: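 Heparinized fresh human erythrocytes at 5 vol% in PBS pH 7.4 were mixed 3:1 with serially diluted compound and held 1 h at 37 °C. Plates were centrifuged and supernatant A540 read. Hemolysis was scaled between an untreated control and a Triton X-100 (100% lysis) control. HC50 is the mean of at least two independent triplicate experiments.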

Staphylococcus aureus [2] = test: Antibacterial activity against methicillin-resistant Staphylococcus aureus ATCC 33591 after 24 hrs by broth microdilution assay; assay type: functional
Outline: (§1)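 MIC by broth microdilution. Cultures were grown 6 h to ~10^9 cfu/mL, then diluted to 10^5 cfu/mL. Media: yeast-dextrose broth for MRSA, BHI for VRE, and beef extract/peptone nutrient broth for K. pneumoniae. Compounds were serially diluted in water, 50 µL added to 150 µL cells, and incubated 24 h at 37 °C. OD600 triplicates were sigmoid-fitted; MIC is the point where OD equals the no-bacteria control. Mean ± SEM of ≥2 experiments.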

[3] = Retention time of the compound by HPLC analysis; assay type: physicochemical
Escherichia coli [4] = test: Antibacterial activity against drug-sensitive Escherichia coli MTCC 443 after 24 hrs by broth microdilution assay; assay type: functional
Outline: (§2)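 Bacteria grown 6 h to ~10^9 cfu/mL and diluted to 10^5 cfu/mL in nutrient media. Growth media were LB (E. coli), yeast-dextrose broth (S. aureus, P. aeruginosa) and BHI (E. faecium). Compound was serially diluted in water and added 1:3 to bacteria, then incubated 37 °C for 24 h with OD600 read-out. Triplicate ODs were sigmoid-fitted; MIC was taken where OD matched the no-bacteria control. At least two independent experiments.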

Pseudomonas aeruginosa = test: Antibacterial activity against drug-sensitive Pseudomonas aeruginosa ATCC 4676 after 24 hrs by broth microdilution assay; assay type: functional; outline: as §2
Staphylococcus aureus [5] = test: Antibacterial activity against drug-sensitive Staphylococcus aureus MTCC 737 after 24 hrs by broth microdilution assay; assay type: functional; outline: as §2
Klebsiella pneumoniae = test: Antibacterial activity against beta-lactam-resistant Klebsiella pneumoniae ATCC 700603 after 24 hrs by broth microdilution assay; assay type: functional; outline: as §1
Enterococcus faecium [6] = test: Antibacterial activity against drug-sensitive Enterococcus faecium ATCC 19634 after 24 hrs by broth microdilution assay; assay type: functional; outline: as §2
Enterococcus faecium [7] = test: Antibacterial activity against vancomycin-resistant Enterococcus faecium ATCC 51559 after 24 hrs by broth microdilution assay; assay type: functional; outline: as §1
Escherichia coli [8] = test: Ratio of MSI-78 MIC to compound MIC for Escherichia coli; assay type: functional

| Compound | HC50 at 1 h [1] | MIC (Staphylococcus aureus [2]; ATCC 33591, 24 h) | Retention_time [3] | MIC (Escherichia coli [4]; MTCC 443, 24 h) | MIC (Pseudomonas aeruginosa; ATCC 4676, 24 h) | MIC (Staphylococcus aureus [5]; MTCC 737, 24 h) | MIC (Klebsiella pneumoniae; ATCC 700603, 24 h) | MIC (Enterococcus faecium [6]; ATCC 19634, 24 h) | MIC (Enterococcus faecium [7]; ATCC 51559, 24 h) | MIC (Staphylococcus aureus [2]) | MIC (Escherichia coli [4]) | MIC (Pseudomonas aeruginosa) | MIC (Staphylococcus aureus [5]) | MIC (Klebsiella pneumoniae) | MIC (Enterococcus faecium [6]) | MIC (Enterococcus faecium [7]) | Ratio (Escherichia coli [8]) |
| --- | --- | --- | --- | --- | --- | --- | --- | --- | --- | --- | --- | --- | --- | --- | --- | --- | --- |
| CCCCN(Cc1ccccc1)C(=O)[C@@H](N)CCCCN.O=C(O)C(F)(F)F.O=C(O)C(F)(F)F | > 1000 µg/mL | > 100 µg/mL | 9.4 min | > 100 µg/mL | > 100 µg/mL | > 100 µg/mL | > 100 µg/mL | > 100 µg/mL |  |  |  |  |  |  |  |  |  |
| CCCCCCCCCCCCCCN(Cc1ccccc1)C(=O)[C@@H](N)CCCCN.O=C(O)C(F)(F)F.O=C(O)C(F)(F)F | 50 µg/mL | 2.5 µg/mL | 15.8 min | 3.1 µg/mL | 2.8 µg/mL | 3.1 µg/mL | 4 µg/mL | 2 µg/mL | 2.5 µg/mL |  |  |  |  |  |  |  |  |
| CCCCCCN(Cc1ccccc1)C(=O)[C@@H](N)CCCCN.O=C(O)C(F)(F)F.O=C(O)C(F)(F)F | > 1000 µg/mL | > 100 µg/mL | 10.6 min | > 100 µg/mL | > 100 µg/mL | > 100 µg/mL | > 100 µg/mL | > 100 µg/mL |  |  |  |  |  |  |  |  |  |
| CCCCCCCCCCCCN(Cc1ccccc1)C(=O)[C@@H](N)CCCCN.O=C(O)C(F)(F)F.O=C(O)C(F)(F)F | 45 µg/mL | 2.9 µg/mL | 14.5 min | 5 µg/mL | 4 µg/mL | 2.7 µg/mL |  | 2.6 µg/mL | 3.3 µg/mL |  |  |  |  |  |  |  |  |
| CCCCN(Cc1cccc2ccccc12)C(=O)[C@@H](N)CCCCN.O=C(O)C(F)(F)F.O=C(O)C(F)(F)F | > 1000 µg/mL | > 100 µg/mL | 10.8 min | > 100 µg/mL | > 100 µg/mL | > 100 µg/mL | > 100 µg/mL | > 100 µg/mL | > 100 µg/mL |  |  |  |  |  |  |  |  |
| COLISTIN |  |  |  |  |  |  |  |  |  | 54 µg/mL | 0.4 µg/mL | 0.4 µg/mL | 20 µg/mL | 1.2 µg/mL | > 100 µg/mL | > 100 µg/mL |  |
| CCCCCCCCCCN(Cc1ccccc1)C(=O)[C@@H](N)CCCCN.O=C(O)C(F)(F)F.O=C(O)C(F)(F)F | 95 µg/mL | 15.7 µg/mL | 13.4 min | 6.5 µg/mL | 4 µg/mL | 5.7 µg/mL | 31 µg/mL | 6.5 µg/mL | 5.8 µg/mL |  |  |  |  |  |  |  |  |
| CCCCCCCCCCN(Cc1c2ccccc2c(Cl)c2ccccc12)C(=O)[C@@H](N)CCCCN.O=C(O)C(F)(F)F.O=C(O)C(F)(F)F | 71 µg/mL | 4.6 µg/mL | 15.6 min | 26 µg/mL | 11 µg/mL | 7.1 µg/mL | 7.6 µg/mL | 4.9 µg/mL | 5.6 µg/mL |  |  |  |  |  |  |  |  |
| CCCCCCCCN(Cc1c2ccccc2c(Cl)c2ccccc12)C(=O)[C@@H](N)CCCCN.O=C(O)C(F)(F)F.O=C(O)C(F)(F)F | 64 µg/mL | 2.3 µg/mL | 14.6 min | 2.9 µg/mL | 3.8 µg/mL | 2.2 µg/mL | 4.3 µg/mL | 2.5 µg/mL | 3 µg/mL |  |  |  |  |  |  |  | 5 |
| CCCCCCCCN(Cc1ccccc1)C(=O)[C@@H](N)CCCCN.O=C(O)C(F)(F)F.O=C(O)C(F)(F)F | 325 µg/mL | > 100 µg/mL | 12.1 min | 51 µg/mL | 60 µg/mL | 46 µg/mL | > 100 µg/mL | 60 µg/mL | > 100 µg/mL |  |  |  |  |  |  |  |  |
| CCCCCCCCCCCCN(Cc1cccc2ccccc12)C(=O)[C@@H](N)CCCCN.O=C(O)C(F)(F)F.O=C(O)C(F)(F)F | 56 µg/mL | 2.7 µg/mL | 15.1 min | 3.1 µg/mL | 3.2 µg/mL | 3 µg/mL | 4 µg/mL | 1.6 µg/mL | 3.4 µg/mL |  |  |  |  |  |  |  |  |
| CN[C@H](CC(C)C)C(=O)N[C@H]1C(=O)N[C@@H](CC(N)=O)C(=O)N[C@H]2C(=O)N[C@H]3C(=O)N[C@H](C(=O)N[C@H](C(=O)O)c4cc(O)cc(O)c4-c4cc3ccc4O)[C@H](O)c3ccc(c(Cl)c3)Oc3cc2cc(c3O[C@@H]2O[C@H](CO)[C@@H](O)[C@H](O)[C@H]2O[C@H]2C[C@](C)(N)[C@H](O)[C@H](C)O2)Oc2ccc(cc2Cl)[C@H]1O [VANCOMYCIN] |  | 0.9 µg/mL (≈ 0.621 µM) |  |  |  | 0.9 µg/mL (≈ 0.621 µM) |  | 0.87 µg/mL (≈ 0.6 µM) | > 100 µg/mL |  |  |  |  |  |  |  |  |
| CCCCCCCCN(Cc1cccc2ccccc12)C(=O)[C@@H](N)CCCCN.O=C(O)C(F)(F)F.O=C(O)C(F)(F)F | 60 µg/mL | 4.4 µg/mL | 12.9 min | 5 µg/mL | 5.4 µg/mL | 6.3 µg/mL | 13 µg/mL | 5.5 µg/mL | 7 µg/mL |  |  |  |  |  |  |  |  |
| CCN(Cc1c2ccccc2c(Cl)c2ccccc12)C(=O)[C@@H](N)CCCCN.O=C(O)C(F)(F)F.O=C(O)C(F)(F)F | 118 µg/mL | 21 µg/mL | 11.8 min | 25 µg/mL | 4 µg/mL | 11 µg/mL | 31 µg/mL | 13.6 µg/mL | 7.2 µg/mL |  |  |  |  |  |  |  |  |
| CCCCCCCCCCN(Cc1cccc2ccccc12)C(=O)[C@@H](N)CCCCN.O=C(O)C(F)(F)F.O=C(O)C(F)(F)F | 54 µg/mL | 2.6 µg/mL | 14.2 min | 4 µg/mL | 3 µg/mL | 2.5 µg/mL | 5.8 µg/mL | 3.5 µg/mL | 1.6 µg/mL |  |  |  |  |  |  |  |  |
| CCCCN(Cc1c2ccccc2c(Cl)c2ccccc12)C(=O)[C@@H](N)CCCCN.O=C(O)C(F)(F)F.O=C(O)C(F)(F)F | 91 µg/mL | 6.3 µg/mL | 12.4 min | 4.8 µg/mL | 1.9 µg/mL | 5.3 µg/mL | 17 µg/mL | 4.5 µg/mL | 5.3 µg/mL |  |  |  |  |  |  |  |  |
